Activity calls are given as the source filed them. The calls are words filed in the database; no cut-off is given here.

This note sets out measurements from ChEMBL document CHEMBL5357024, “MDM2 Antagonist Idasanutlin Reduces HDAC1/2 Abundance and Corepressor Partners but Not HDAC3” (ACS Med Chem Lett, 2024).

Test [1] concerns HCT-116. Put plainly: Effect on histone H3 lysine K56 acetylation in human HCT-116 cells assessed as increase in H3K56ac level at 0.1 to 10 uM by Western blot analysis. In kind it is functional, cell-based. The conditions noted are these: dose 0.1-10 µM. The gist of the method:
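HCT116 cells (DMEM, 10% FBS, glutamine/pen/strep, 37 °C, 5% CO2) seeded 24 h, then treated with DMSO or compound in fresh medium. Pellets after lysis were acid-extracted with 0.4 N H2SO4 at 4 °C overnight. Acid histone extract run on 4–12% bis-Tris gels, transferred to nitrocellulose and probed for H3K56ac. IRDye secondaries with infrared imaging.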
A general note: Immunoblotting shows a protein as a band on a membrane.

The target of test [2] is T1, E3 ubiquitin-protein ligase Mdm2/Histone deacetylase 1 (Homo sapiens) (UniProt Q00987+Q13547). Put plainly: PROTAC activity at MDM2/HDAC1 in human HCT-116 cells assessed as decrease in HDAC1 abundance by measuring remaining activity at 0.1 uM measured after 24 hrs by Western blot analysis (reference value: 100%). In kind it is cell-based. The essentials:
(§1)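 HCT116 cells seeded in six-well plates for 24 h, then exposed 24 h to compound (0.01–10 μM) or DMSO in fresh medium. Lysis in Tris-HCl/NaCl/NP-40/Triton X-100 with protease inhibitor. Bradford-normalised 30 μg protein per lane. Quantitative Western blot used specific HDAC1, HDAC2, HDAC3, LSD1 or Sin3a antibodies with IRDye secondaries. Abundance compared with DMSO, n = 2 replicates.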

For test [3], the target named is T1, E3 ubiquitin-protein ligase Mdm2/Histone deacetylase 1 (Homo sapiens). The experiment in a line: PROTAC activity at MDM2/HDAC1 in human HCT-116 cells assessed as decrease in HDAC1 abundance by measuring remaining activity at 0.25 uM measured after 24 hrs by Western blot analysis (reference value: 100%). In kind it is cell-based. The gist of the method: as §1

Test [4] has the same target. The experiment in a line: PROTAC activity at MDM2/HDAC1 in human HCT-116 cells assessed as decrease in HDAC1 abundance by measuring remaining activity at 2.5 uM measured after 24 hrs by Western blot analysis (reference value: 100%). In kind it is cell-based. The gist of the method:
as §1

Test [5] has as its target E3 ubiquitin-protein ligase Mdm2/Histone deacetylase 2 (Homo sapiens) (UniProt Q00987+Q92769). Put plainly: PROTAC activity at MDM2/HDAC2 in human HCT-116 cells assessed as decrease in HDAC2 abundance by measuring remaining activity at 0.25 uM measured after 24 hrs by Western blot analysis (reference value: 100%). In kind it is cell-based. The essentials:
as §1

T1 sequence (Q00987 whole entry, looked up): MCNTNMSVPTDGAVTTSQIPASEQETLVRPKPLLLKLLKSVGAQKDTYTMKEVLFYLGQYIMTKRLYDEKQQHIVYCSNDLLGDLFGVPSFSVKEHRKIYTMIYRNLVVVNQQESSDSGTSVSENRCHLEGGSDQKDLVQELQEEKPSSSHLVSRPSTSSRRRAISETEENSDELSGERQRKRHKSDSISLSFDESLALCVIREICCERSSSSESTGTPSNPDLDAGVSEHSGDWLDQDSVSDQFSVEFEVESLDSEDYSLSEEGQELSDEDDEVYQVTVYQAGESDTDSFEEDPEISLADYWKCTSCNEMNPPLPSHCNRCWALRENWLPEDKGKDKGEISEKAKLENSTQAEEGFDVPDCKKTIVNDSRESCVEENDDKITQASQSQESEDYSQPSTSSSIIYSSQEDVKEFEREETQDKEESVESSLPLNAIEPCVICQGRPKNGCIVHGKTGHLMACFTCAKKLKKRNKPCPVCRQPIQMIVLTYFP
T1 sequence (Q13547 whole entry, looked up): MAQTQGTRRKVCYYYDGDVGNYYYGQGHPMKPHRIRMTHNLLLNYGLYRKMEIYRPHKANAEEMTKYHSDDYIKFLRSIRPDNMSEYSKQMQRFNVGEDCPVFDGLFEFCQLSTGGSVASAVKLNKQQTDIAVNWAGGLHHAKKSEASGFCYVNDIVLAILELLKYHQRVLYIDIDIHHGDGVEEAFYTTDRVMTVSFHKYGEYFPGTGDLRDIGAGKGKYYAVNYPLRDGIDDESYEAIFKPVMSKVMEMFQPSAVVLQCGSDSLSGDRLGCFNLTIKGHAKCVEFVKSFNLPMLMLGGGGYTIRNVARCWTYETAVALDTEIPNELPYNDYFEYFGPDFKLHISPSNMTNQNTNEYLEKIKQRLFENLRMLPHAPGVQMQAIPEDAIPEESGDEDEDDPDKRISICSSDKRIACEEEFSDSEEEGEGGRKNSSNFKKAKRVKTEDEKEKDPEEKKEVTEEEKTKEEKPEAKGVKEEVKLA
Sequence of E3 ubiquitin-protein ligase Mdm2/Histone deacetylase 2 (Homo sapiens) (Q00987 whole entry, looked up): as the sequence (Q00987 whole entry, looked up) above
Sequence of E3 ubiquitin-protein ligase Mdm2/Histone deacetylase 2 (Homo sapiens) (Q92769 whole entry, looked up): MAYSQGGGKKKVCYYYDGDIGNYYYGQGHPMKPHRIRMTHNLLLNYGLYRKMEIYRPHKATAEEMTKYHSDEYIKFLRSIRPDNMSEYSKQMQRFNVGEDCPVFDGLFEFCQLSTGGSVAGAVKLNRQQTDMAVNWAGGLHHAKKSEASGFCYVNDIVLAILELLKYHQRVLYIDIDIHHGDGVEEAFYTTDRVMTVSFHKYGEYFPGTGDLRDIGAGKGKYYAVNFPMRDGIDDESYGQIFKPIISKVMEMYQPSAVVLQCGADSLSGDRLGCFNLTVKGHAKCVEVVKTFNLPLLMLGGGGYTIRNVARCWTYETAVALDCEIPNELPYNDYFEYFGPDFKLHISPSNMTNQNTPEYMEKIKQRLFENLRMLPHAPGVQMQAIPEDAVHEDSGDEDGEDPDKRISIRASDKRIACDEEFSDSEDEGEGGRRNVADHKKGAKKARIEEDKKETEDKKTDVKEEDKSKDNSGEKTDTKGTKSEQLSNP

Turning to `COc1cc(C(=O)NCCOCCOCCOCCOCCC(=O)Nc2ccc(C(=O)Nc3ccccc3N)cc2)ccc1NC(=O)[C@@H]1N[C@@H](CC(C)(C)C)[C@](C#N)(c2ccc(Cl)cc2F)[C@H]1c1cccc(Cl)c1F`, in test [1], the outcome was inactive. Further, the Activity in test [2] stood at 84%; in test [3] it was 70%; in test [4] it was 39%; in test [5], 90%.
